Most compounds without a hit are left out; they make up all but 1.3% or so of the library.
RAD54 inh – inhibitors of human RAD54 branch migration; Q92698; RAD54 Holliday junction branch migration, FAM/BHQ fluorescence; inhibition, % at 10.4 µM; 360,000 tested, 0.14% active; AID 602329;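 active = mean normalized replicate activity at least 40 and at least half of replicates scoring 40 or more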;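 also: 0% = median of neutral control wells and 100% = median of positive control wells; inhibitors cause a drop in the FAM fluorescence signal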
XiGFP reactiv – activators of X-chromosome reactivation in mouse fibroblasts. XiGFP mouse fibroblasts, % GFP-positive cells imaging, 3 d; cells co-treated with 5-aza-dC sensitizer; scaled so ellipticine positive control = 100%. activation, % at 7.58 µM. 360,000 tested, 0.055% active. AID 743238;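 active = mean normalized replicate activation at least 10% and every replicate at or above 10%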;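 also: 0% = median of on-plate neutral control wells and 100% = ellipticine 6 µM median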
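Material: XiGFP fibroblasts, SV40-immortalized; Buffer or medium: DMEM containing 5-aza-dC; Compound dosing: single point; Times: 3 days compound exposure.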
S100A4 MyoIIA – S100A4-myosin IIA interaction inhibition. AID 652163. 360,000 tested, 0.14% active. S100A4/TAMRA-MyoIIA peptide fluorescence polarization. inhibition, % at 10.7 µM;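 active = mean inhibition of at least 70% across replicates, with every replicate also reaching that level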
Target sequence (P26447 whole entry, looked up): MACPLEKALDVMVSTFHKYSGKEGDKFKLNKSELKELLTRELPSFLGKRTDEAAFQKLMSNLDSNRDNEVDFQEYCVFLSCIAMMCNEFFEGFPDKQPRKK
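Compound dosing: one dose per compound; test system: human S100A4 monomer with TAMRA-labelled myosin IIA peptide; probe or stimulus: TAMRA-labelled myosin IIA heavy-chain peptide probe, 5 nM; medium: HEPES buffer with Ca2+, pH 7.2; schedule: 5 min incubation before reading; benchmarks: neutral control DMSO, positive control TFP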
AF4-AF9 inh – blocks AF4 peptide binding to human AF9; AlphaScreen, biotin-AF4 peptide binding to FLAG-AF9; inhibition, % at 10 µM; P42568; 350,000 tested, 0.47% active; AID 651704;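 active = every replicate reaching a set inhibition limit, whatever the replicate mean, cut at about 25% in these data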;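 also: 0% = plate neutral control median and 100% = total signal loss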
Target sequence (P42568 whole entry, looked up): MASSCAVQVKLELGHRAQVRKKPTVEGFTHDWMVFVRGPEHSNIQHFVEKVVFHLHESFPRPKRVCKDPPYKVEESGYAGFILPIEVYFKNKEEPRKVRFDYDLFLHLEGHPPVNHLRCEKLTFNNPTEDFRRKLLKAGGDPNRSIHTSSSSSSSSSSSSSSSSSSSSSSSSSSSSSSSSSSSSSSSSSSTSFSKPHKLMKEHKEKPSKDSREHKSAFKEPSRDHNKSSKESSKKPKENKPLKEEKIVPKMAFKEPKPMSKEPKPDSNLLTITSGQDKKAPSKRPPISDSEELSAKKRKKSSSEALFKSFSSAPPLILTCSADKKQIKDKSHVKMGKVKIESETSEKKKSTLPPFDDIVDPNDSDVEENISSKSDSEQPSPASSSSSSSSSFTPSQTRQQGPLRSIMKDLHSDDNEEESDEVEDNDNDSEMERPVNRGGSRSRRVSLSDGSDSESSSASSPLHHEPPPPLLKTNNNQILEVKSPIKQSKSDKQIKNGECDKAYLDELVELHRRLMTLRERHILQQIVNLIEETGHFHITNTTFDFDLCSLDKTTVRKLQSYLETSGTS
RAD52 anneal inh – RAD52 (human) annealing inhibition. 360,000 tested, 0.46% active. inhibition, % at 18.7 µM. recombinant RAD52 DNA annealing, FRET fluorescence. P43351. AID 651710;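 active = every replicate showing at least 50% inhibition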
CASP6 VEID inh – caspase-6 (human) enzyme inhibition. P55212. purified caspase-6, Z-VEID-R110 cleavage fluorescence. inhibition, % at 12.5 µM. 350,000 tested, 0.53% active;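 active = mean inhibition across replicates at least about 35%, with every replicate also reaching that limit, limit read from the data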;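 also: 0% = median of neutral control wells and 100% = no fluorescence left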
* = called active by the depositor; . = not tested or not shown; ! = a repeat was not active.

SMILES	RAD54 inh	XiGFP reactiv	S100A4 MyoIIA	AF4-AF9 inh	RAD52 anneal inh	CASP6 VEID inh
Cc1cc(NC(=O)C2CC(=O)N(c3cccc(C)c3C)C2)no1 (stereo not given)	-1.0	0.3	-2.2	44.1*	-3.1	-1.7
Cc1cc([N+](=O)[O-])nn1CCCC(=O)Nc1sc2c(c1C(N)=O)CCC(C)C2 (stereo not given)	.	-0.1	-0.5	27.9*	-17.0	2.5
COc1ccc(NC(=O)N(C)C[C@H]2OCCCC[C@@H](C)Oc3ccc(NC(=O)c4ccccc4)cc3C(=O)N([C@@H](C)CO)C[C@@H]2C)cc1	5.7	0.1	7.1	1.3	-39.3	-2.0
c1ccc(-c2nc(N3CCCCCC3)c3ccccc3n2)nc1	56.4*	.	.	.	.	.
CCOc1cccc(/C=C(/C#N)c2nc3ccccc3[nH]2)c1OCC(=O)O	-7.0	0.0	-2.0	1.8	-27.8	45.2*
C/C(=N\NC(=O)c1cc(O)ccc1O)c1cccc(NC(=O)c2cccc(Cl)c2)c1	-2.3	0.2	1.3	3.2	-2.1	39.3*
Cc1cc(C(=O)COC(=O)c2cc(Cl)c(O)c(Cl)c2)c(C)n1C	-15.9	-0.1	-0.2	-4.0	-4.9	57.8*
CCC(=O)Nc1ccc2c(c1)C(=O)N(C)[C@H]1CC[C@@H](CC(=O)NCCc3ccccc3)O[C@@H]1CO2	4.5	0.1	9.2	-2.5	-0.8	-2.4
Cc1cc2nc(-c3ccccc3)cc(=O)n2[nH]1	11.2	-0.1	-6.6	49.5*	-5.3	-1.0
O=C(O)C1=C(C(=O)O)C2C=CC1C2	3.1	0.1	-4.1	-3.8	-11.3	52.5*
CSc1ccccc1NC(=O)CN(C)C(=O)/C=C/c1ccccc1	1.5	0.1	6.3	1.1	-1.0	36.1*
O=C(NCc1ccco1)c1ccc(C(=O)NCc2ccco2)cc1	.	-0.1	-2.8	-1.8	-24.3	39.9*
CCc1noc(C)c1C(=O)Nc1ccc(S(=O)(=O)N2CCCC(C)C2)cc1 (stereo not given)	-4.0	-0.2	2.5	-0.5	-5.8	42.0*
CC1CCCC(C)N1C(=O)C1CCCCC1 (stereo not given)	7.0	0.0	1.2	0.4	-5.4	58.8*
O=C1Nc2ccccc2C(=O)N2C[C@@H](O)C[C@H]12	-6.0	0.0	-1.3	49.0*	-2.5	7.0
CCCn1c2ccccc2c2nnc(SCCN3CCOCC3)nc21	4.1	-0.2	-2.7	-0.4	14.3	42.7*
Cc1ccc(S(=O)(=O)Nc2cccc3c2O[C@H](CN(C)Cc2ccc(C(=O)O)cc2)[C@H](C)CN([C@H](C)CO)C3=O)cc1	3.9	-0.3	-1.9	26.5*	-14.5	0.3
COc1ccc(CN(C)C[C@@H]2OCCCC[C@H](C)Oc3ccc(N(C)C)cc3C(=O)N([C@H](C)CO)C[C@@H]2C)cc1	-14.0	0.3	1.9	8.4	24.9	-11.1
COc1ccc(C#Cc2ccc([C@@H]3[C@H](CO)N4CCCCN(C)C[C@@H]34)cc2)cc1	8.8	0.0	-2.9	7.6	63.3*	-2.3
COc1ccccc1-c1ccc2c(c1)O[C@H](CN(C)C(=O)c1ccccc1)[C@H](C)CN([C@@H](C)CO)S2(=O)=O	-11.7	-1.3	1.1	1.5	26.2	2.6
NS(=O)(=O)c1ccc(CNC(=O)/C=C/c2ccco2)cc1	2.9	0.0	4.6	-31.2	-32.6	35.7*
COc1ccc(C#Cc2ccc([C@@H]3[C@H]4CN(Cc5ccccc5F)CCCCN4[C@H]3CO)cc2)cc1	19.4	0.5	.	.	-17.8	.
C[C@@H]1O[C@@H](OC[C@H]2O[C@@H](Oc3c(-c4ccc(O)c(O)c4)oc4cc(O)cc(O)c4c3=O)[C@H](O)[C@@H](O)[C@@H]2O)[C@H](O)[C@H](O)[C@H]1O	-3.2	-0.1	-1.6	-1.5	-12.0	3.4
Oc1ccc(C=NNc2ccccn2)c(O)c1	.	0.9	-2.4	41.8*	1.3	.
Cc1ccc(NC(=O)CSC2=NN3CCCC(=O)N=C3S2)c(C)c1	4.6	0.1	-1.2	5.6	-2.7	-2.1
SMILES	RAD54 inh	XiGFP reactiv	S100A4 MyoIIA	AF4-AF9 inh	RAD52 anneal inh	CASP6 VEID inh
COc1ccc(NC(=O)Nc2cccc3c2O[C@H](CN(C)C(=O)Nc2ccc(F)cc2)[C@@H](C)CN([C@H](C)CO)C3=O)cc1	12.8	-0.2	32.7	1.6	8.9	3.2
COc1cccc(CN2CC3(C2)CN(C(=O)C2CC2)[C@@H](CO)c2c3c3ccc(OC)cc3n2C)c1	.	0.3	.	26.4*	.	.
O=C1CCCn2cc(nn2)COC[C@@H](Cc2ccccc2)N1	.	-0.1	116.5*	-15.0	12.0	-8.1
COC(=O)c1ccccc1NC(=O)c1cc(-c2cccs2)on1	1.5	.	0.1	-10.5	-9.5	1.7
COc1ccc(-c2ccc(C3[C@@H]4CN(S(=O)(=O)c5cccc(C)c5)C[C@H]3N4)cc2)cc1 (stereo not given in full)	.	0.0	16.1	-4.0	70.7*!	4.5
COc1ccc(NC(=O)N2CCCCN3[C@@H](CO)[C@@H](c4ccc(-c5ccccc5F)cc4)[C@@H]3C2)cc1	19.7	0.0	-4.6	3.0	64.6*	2.0
COc1cccc(C(=O)Nc2nnc(-c3cccs3)o2)c1	-1.7	0.2	-15.2	45.0*	-19.9	-2.3
C(=N\Nc1nc2ccccc2[nH]1)/c1ccc2c(c1)OCO2	.	0.0	7.9	4.4	-4.8	1.1
O=C(C[C@H]1C[C@@H]2c3cc(NC(=O)Nc4ccc(C(F)(F)F)cc4)ccc3O[C@@H]2[C@@H](CO)O1)NCCc1ccccc1	-13.8	0.2	-28.6	3.0	-10.0	0.6
Cc1csc2nc3cc(C(N)=O)ccc3c(=O)n12	-6.9	0.1	-2.9	54.5*	-11.0	0.9
CN(C)C(=O)c1ccc(-c2ccc([C@H]3[C@@H](CO)N4CCCCN(C(=O)C5CCCC5)C[C@@H]34)cc2)cc1	-1.6	.	-4.8	-3.0	16.4	3.2
CC(=O)Oc1cccc(N2C(=O)c3ccc(C(=O)O)cc3C2=O)c1	-13.5	.	.	.	.	.
COc1ccc(NC(=O)N2[C@@H]3CNC[C@H]2C3c2ccc(/C=C/c3ccccc3)cc2)cc1 (stereo not given in full)	.	0.0	11.3	4.7	55.2*	-1.0
C[C@@H]1CN([C@H](C)CO)C(=O)c2cc(NC(=O)c3ccccc3)ccc2O[C@@H](C)CCCCO[C@@H]1CN(C)S(=O)(=O)c1cccs1	-6.6	0.0	.	.	.	.
Cc1ccc(-c2nc(Nc3cccc(O)c3)c3ccccc3n2)cc1	14.4	0.0	-3.2	-4.4	-20.3	4.7
Cc1ccc(NC(=O)c2sc(N)nc2-c2ccc([N+](=O)[O-])cc2)c(C)c1	.	-0.2	-9.8	29.8*	-12.5	-0.2
CC(C)[C@@H](C)NC(=O)N(C)C[C@@H]1OCc2ccccc2-c2c(n(C)c3ccccc23)C(=O)N([C@@H](C)CO)C[C@@H]1C	-6.7	0.4	-2.6	-2.5	4.0	-0.8

Assay outcomes (PubChem)
